Assay outcomes (PubChem)
SUMO1-SIM PPI: alters human SUMO1 binding to SIM partners; P63165; SUMO1 binding to a labelled peptide, TR-FRET, 1 h; inhibition, % at 20 µM; hit rate 0.33% among 360,000; AID 602429; in the data active = inhibition above about 37%
Target sequence (P63165 whole entry, looked up): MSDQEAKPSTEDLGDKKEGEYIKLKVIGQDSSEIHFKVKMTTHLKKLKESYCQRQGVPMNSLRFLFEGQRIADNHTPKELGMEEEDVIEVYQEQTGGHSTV
LMPTP inh: blocks human LMPTP phosphatase. P24666. recombinant LMPTP-A, OMFP fluorogenic substrate, fluorescence intensity. inhibition, % at 20 µM. hit rate 0.22% among 360,000. AID 651560;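 active = compounds that cut the enzyme signal by at least half of the control window in the single-dose screen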;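 also: plate controls were DMSO wells with enzyme plus substrate for no effect and substrate without enzyme for full effect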
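Buffer or medium: Bis-Tris pH 6.0, DTT, detergent; Assay system: LMPTP-A enzyme; Quantity: 0.625 nM enzyme; Detection: endpoint fluorescence intensity; Times: 50 min dark incubation at room temperature; Controls: substrate-only low control, DMSO enzyme-plus-substrate high control; Doses: single 20 µM dose; Read-out: percent inhibition versus substrate-only and uninhibited controls; Reagent: 400 µM OMFP.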
STEP block: inhibitors of human striatal-enriched phosphatase STEP; recombinant STEP, OMFP fluorogenic substrate, fluorescence; inhibition, % at 20 µM; AID 588621; hit rate 0.25% among 360,000;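 active = inhibition at 20 µM, scaled per plate between control wells, above about 37%, limit read from the data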;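 also: 0% = DMSO with enzyme and substrate and 100% = substrate only without enzyme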
Target sequence (P54829 whole entry, looked up): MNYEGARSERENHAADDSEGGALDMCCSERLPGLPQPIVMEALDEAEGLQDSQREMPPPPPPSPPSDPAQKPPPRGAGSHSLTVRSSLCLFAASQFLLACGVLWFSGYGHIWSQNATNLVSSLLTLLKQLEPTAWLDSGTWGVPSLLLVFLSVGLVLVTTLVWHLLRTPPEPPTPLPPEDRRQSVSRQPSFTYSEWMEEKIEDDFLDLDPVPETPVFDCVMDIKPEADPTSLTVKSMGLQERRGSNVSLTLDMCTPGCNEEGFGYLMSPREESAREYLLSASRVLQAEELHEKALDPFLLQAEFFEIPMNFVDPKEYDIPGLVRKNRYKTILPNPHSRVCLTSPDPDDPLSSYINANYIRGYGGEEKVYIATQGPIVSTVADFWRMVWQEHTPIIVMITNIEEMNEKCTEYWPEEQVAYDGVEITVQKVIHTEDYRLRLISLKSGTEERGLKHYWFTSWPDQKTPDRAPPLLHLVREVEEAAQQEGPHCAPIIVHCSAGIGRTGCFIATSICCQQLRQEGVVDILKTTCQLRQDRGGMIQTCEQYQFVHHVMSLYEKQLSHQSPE
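material = STEP tyrosine phosphatase | reagent = fluorogenic phosphatase substrate OMFP at 25 µM final | doses = single compound dose of 20 µM, 1% DMSO final | schedule = 20 min reaction, room temperature, in the dark | measured by = fluorescence, 480/540 nm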
DNMT1 block: blocks human DNA methyltransferase DNMT1; P26358; DNMT1 molecular beacon, Hinp1I cleavage, fluorescence; inhibition (reported as % activation of signal), % at 10 µM; hit rate 0.83% among 360,000; AID 588458; in the data active = inhibition above about 50%
Scp1 inh: Scp-1 (human) phosphatase inhibition; hit rate 0.88% among 340,000; inhibition, % at 20 µM; Recombinant Scp1, phosphopeptide, malachite green phosphate absorbance; Q9GZU7;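 active = inhibition above about 50% at 20 µM, limit read from the data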;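 also: plate controls were DMSO wells with enzyme for no effect and wells lacking enzyme for full effect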
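Test system: SCP-1 phosphatase catalytic domain, residues 76-261 | Compound dosing: One concentration, 20 µM, with 1.0% DMSO | Schedule: 45 min room-temperature reaction, 5 min colour, 30 min stabiliser | Detection: Absorbance at 630 nm | Read-out basis: % inhibition of SCP-1 phosphate liberation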
Scp-1 conf: Scp-1 (human) inhibition, single-dose confirmed. shares compounds with Scp1 inh. recombinant SCP-1 catalytic domain, phosphate release, malachite green absorbance. inhibition, % at 20 µM. hit rate 61% among 2,500;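 also: plate controls were DMSO with enzyme for no effect and buffer wells lacking enzyme for full effect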
MG interference: counter-screen for Scp-1 inhibitors: colorimetric interference; shares compounds with Scp1 inh; Colorimetric interference counterscreen, malachite green absorbance 630 nm; apparent inhibition (interference), % at 20 µM; 2,500 tested, under 10 active;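 also: compounds added after enzyme reaction finished so only phosphate colour detection is probed; plate controls were DMSO wells with completed Scp-1 reaction for no effect and substrate wells lacking enzyme for full effect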
Scp1 DSF: validation of human Scp-1 inhibitors by thermal shift binding; shares compounds with Scp1 inh; Recombinant SCP1, Sypro Orange thermal shift Tm; thermal shift relative to vanadate control, % at 40 µM; hit rate 25% among 1,500; AID 540329;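 active = substances whose mean melting-temperature shift, as a percentage of the reference inhibitor's shift, reaches about 5.3%, limit read from the data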;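 also: 0% = Tm of DMSO wells and 100% = Tm with sodium orthovanadate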
* hit, by the source's call; x = no result given. Hits are enriched below; roughly 1.7% of the tested compounds scored in any of these assays.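 The calls were made as follows, unless noted: active = inhibition of at least 30% at 20 µM; inactive = the rest.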

SMILES | SUMO1-SIM PPI | LMPTP inh | STEP block | DNMT1 block | Scp1 inh | Scp-1 conf | MG interference | Scp1 DSF
Oc1ccccc1C=NNC(=S)Nc1ccc(F)cc1 | -6 | 2 | -6 | -15 | -10 | x | x | x
COc1cc(C2c3cc(O)c(OC)cc3CC(C(=O)O)C2CO)ccc1O (stereo not drawn) | 25 | 0 | 1 | 1 | -4 | x | x | x
COc1ccc(NC(=O)Nc2ccc3c(c2)C(=O)N([C@H](C)CO)C[C@H](C)[C@@H](CN(C)C(=O)Nc2ccccc2)O3)cc1 | 10 | -1 | -4 | 4 | 71* | 8 | -10 | x
CCN1CCN(C(=O)CCn2c(=O)c3cccn3c3cccnc32)CC1 | -6 | -1 | -4 | 0 | -6 | x | x | x
O=C(c1cccc(S(=O)(=O)N2CCc3ccccc32)c1)N1CCOCC1 | 2 | -1 | -1 | 1 | 8 | x | x | x
CCOc1ccc(OCCCC(=O)N2CCN(S(=O)(=O)c3ccccc3C#N)CC2)cc1 | 2 | 2 | 3 | -2 | -15 | x | x | x
COC(=O)C1CCN(C(=O)COC(=O)CNS(=O)(=O)c2ccc(SC)c([N+](=O)[O-])c2)CC1 | -30 | 6 | 11 | 24 | 74* | 43* | -21 | -15
CC(C)Cc1nnc(NC(=O)CC(C)c2ccccc2)s1 (stereo not drawn) | 3 | -1 | -3 | 1 | -2 | x | x | x
CCC(C)N1CCN(S(=O)(=O)Cc2ccccc2)CC1 (stereo not drawn) | 5 | -1 | -8 | 9 | -1 | x | x | x
O=C(O)c1ccc(CSc2nc3ccc(NC(=O)c4ccccc4C(=O)O)cc3s2)cc1 | -1 | 6 | 24 | 4 | 58* | 43* | -20 | -10
COc1cc2nc(NC(=O)c3ccco3)sc(=O)c2cc1OC | 5 | 12 | 39 | 10 | 51* | 43* | -12 | -16
CCc1ccc2c(F)cccc2n1 | 7 | -2 | -2 | 4 | x | x | x | x
Cc1ccc(NC(=O)C2CCCN2S(=O)(=O)c2ccc3c(c2)n(C)c(=O)c(=O)n3C)c(C)c1 (stereo not drawn) | 4 | 0 | -2 | 0 | -12 | -10 | -11 | x
O=C(NNC(=O)c1ccccc1Br)c1ccc2nc[nH]c2c1 | 12 | 5 | 18 | 22 | 73* | 66* | -10 | 3
CCCCCN(C(=O)CCC(=O)OCC(=O)c1c(C)cc(C)cc1C)c1c(N)n(CCCC)c(=O)[nH]c1=O | 2 | -3 | -2 | -5 | -9 | x | x | x
CC1=NN(c2ccccc2)C(=O)/C1=C/C=C/c1ccccc1 | 31 | 2 | 2 | 14 | -12 | x | x | x
CCOc1cc(/C=C/c2cccc[n+]2C)ccc1O | -32 | -2 | 0 | 0 | 72* | -12 | -14 | x
CC1CCc2sc(C(=O)N/N=C/c3ccc([N+](=O)[O-])cc3)cc2C1 (stereo not drawn) | -2 | 36 | 30 | 25 | 72* | 69* | -14 | 4
COc1ccc(/C=N/NC(=O)c2ccc(O)cc2O)cc1CSc1ccccn1 | 13 | 5 | -3 | 41 | 57* | 64* | 2 | 5
O=C(COC(=O)Cc1ccsc1)NCc1ccc(Cl)cc1 | 3 | -2 | -2 | 1 | 8 | x | x | x
O=c1oc(-c2ccc(Cl)cc2[N+](=O)[O-])nc2ccccc12 | -25 | -1 | 4 | -2 | x | x | x | x
CCOC(Cn1c(SCc2cc(C(C)=O)ccc2OC)nc2ccccc2c1=O)OCC | -7 | -1 | -2 | 24 | -2 | x | x | x
COc1ccc(/C=C/C(=O)Oc2cccc(/C=N/NC(=O)c3cccc(F)c3)c2)cc1 | 1 | 5 | 0 | 4 | 87* | 37* | -11 | -12
O=C(CCN1C(=O)/C(=C/c2ccc3c(c2)OCO3)SC1=S)Nc1ccc(C(=O)O)cc1 | 4 | 92* | 18 | 5 | 84* | 71* | -11 | 8.7*
CC12CCC(C[N+](C)(C)C1)C2(C)C (stereo not drawn) | -3 | -1 | 0 | 1 | 86* | 96* | -5 | -5
SMILES | SUMO1-SIM PPI | LMPTP inh | STEP block | DNMT1 block | Scp1 inh | Scp-1 conf | MG interference | Scp1 DSF
CCc1ccc2nc3nc(C)cc(C)c3c(N)c2c1 | 5 | 12 | -3 | 18 | -2 | x | x | x
C[C@H](CO)N1C[C@H](C)[C@@H](CN(C)Cc2ccc(-c3ccccc3)cc2)Oc2c(NS(=O)(=O)c3ccccc3)cccc2C1=O | 1 | -1 | 2 | -8 | 62* | -5 | -11 | x
CCC(c1nnnn1-c1ccc2c(c1)OCCO2)N1CCN(c2ccc(C)cc2)CC1 (stereo not drawn) | 6 | -1 | x | x | x | x | x | x
Cc1ccc(C(=O)N2CCN(S(=O)(=O)c3cc(Br)ccc3Br)CC2)o1 | 0 | 0 | 2 | 4 | 68* | 19 | 0 | x
C=CCN(CC=C)C(=O)CN1C(=O)NC(Cc2c[nH]c3ccccc23)C1=O (stereo not drawn) | -2 | -2 | 0 | 2 | -3 | x | x | x
CCCn1c(=O)[nH]c(=O)c2c1nc(-c1ccccc1)n2CCN1CCOCC1 | -4 | -3 | 8 | 7 | 82* | 94* | -6 | -21
C=CCN1C(=S)CC(c2ccccc2)=Nc2ccccc21 | -3 | 1 | 1 | -3 | -1 | x | x | x
NC(=O)C(CC(=O)O)NC(=O)[C@@H]1CCCNc2c(I)cc([N+](=O)[O-])cc2C(=O)N[C@@H](CO)C(=O)N[C@@H](Cc2ccc(O)cc2)C(=O)N1 (stereo partly drawn) | -7 | 0 | 3 | 10 | 62* | 43* | -13 | 9.8*
O=C1c2ccccc2C(=O)N1Nc1ccc([N+](=O)[O-])cc1[N+](=O)[O-] | 2 | 9 | 18 | 3 | 52* | 46* | -4 | -15
CSCCC(NC(=O)c1cccc([N+](=O)[O-])c1)c1nc2ccccc2[nH]1 (stereo not drawn) | -28 | 0 | 0 | -6 | -9 | x | x | x
Cc1ccc(NC(=S)N2CCN(Cc3ccccc3)CC2)cc1 | -2 | 0 | 2 | 1 | -2 | x | x | x
O=C(O)COc1ccc2c(c1)O/C(=C\c1ccco1)C2=O | 7 | 2 | 77* | 69* | 75* | 70* | 6 | 7.5*
COc1ccc(C(C)=O)cc1CSc1nc2cc(C(=O)O)ccc2c(=O)n1Cc1ccccc1 | 13 | 1 | 13 | -3 | 51* | 29 | -22 | x
COc1ccc(S(=O)(=O)N(C)C[C@H]2Oc3ccc(NS(=O)(=O)c4ccccc4)cc3C(=O)N([C@H](C)CO)C[C@@H]2C)cc1 | -6 | -1 | 0 | 0 | 59* | 5 | -10 | x
O=C(N/N=C/C=C/c1ccco1)c1cnccn1 | -6 | 0 | 1 | 11 | 5 | x | x | x
